What was measured:
[1] = melting temperature; fluorescence melt of hairpins on a sequencing array, two-state fit, raised by 9.35 °C to match UV melts; conditions: sodium 0.088 M
Outline: (§1)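 To match UV melts, fitted temperatures were raised by 9.35 °C. These fits were bootstrapped two-state models that gave melting temperature and folding enthalpy, combined by inverse variance over four replicates. The input was normalised Cy3 fluorescence of library hairpins with annealed Cy3 and quencher oligos on a sequenced MiSeq flow cell, imaged in 50 mM Na-HEPES pH 8.0, 25 mM NaCl in 2.5 °C steps up to 60 °C.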

[2] = folding enthalpy; higher = less favourable; fluorescence melt of hairpins on a sequencing array, two-state fit; conditions: sodium 0.088 M
Outline: as §1

GTGTGAGGAAACTCACGC (.(((((....))))).)
Tm [1]: 53.3 °C
folding enthalpy [2]: -35.9 kcal/mol

GTGTGAGGAAACTCATAC ((.((((....)))).))
Tm [1]: 44.9 °C
folding enthalpy [2]: -36.5 kcal/mol

GTGTGAGGAAACTCATGC (..((((....))))..)
Tm [1]: 36.8 °C
folding enthalpy [2]: -23.5 kcal/mol

GTGTGAGGAAACTCGCAC (((.(((....))).)))
Tm [1]: 54.3 °C
folding enthalpy [2]: -47 kcal/mol

GTGTGCGAAAGCAAACAC ((((((....)))..)))
Tm [1]: 51.7 °C
folding enthalpy [2]: -24.1 kcal/mol

GTGTGCGAAAGCAGACAC ((((((....)))..)))
Tm [1]: 53.2 °C
folding enthalpy [2]: -19.1 kcal/mol

GTGTGCGAAAGCATCAC ((((((....))).)))
Tm [1]: 54 °C
folding enthalpy [2]: -21.9 kcal/mol

GTGTGCGGAAACGCATGC (..((((....))))..)
Tm [1]: 49.6 °C
folding enthalpy [2]: -15.9 kcal/mol

GTGTGGGAAACCACAC ((((((....))))))
Tm [1]: 63.4 °C
folding enthalpy [2]: -39.2 kcal/mol

GTGTGGGGAAACCCACAC (((((((....)))))))
Tm [1]: 69 °C
folding enthalpy [2]: -32.3 kcal/mol

GTGTGGGGAAACCCACGC (.(((((....))))).)
Tm [1]: 58.8 °C
folding enthalpy [2]: -14.2 kcal/mol

GTGTGGGGAAACCCATGC (..((((....))))..)
Tm [1]: 43.1 °C
folding enthalpy [2]: -21.5 kcal/mol

GTGTGGGGAAACCCGCAC (((.(((....))).)))
Tm [1]: 59.7 °C
folding enthalpy [2]: -35.3 kcal/mol

GTGTGTCGAAAGACCCAC (((.(((....))).)))
Tm [1]: 49.4 °C
folding enthalpy [2]: -29 kcal/mol

GTGTGTGGAAACACATGC (..((((....))))..)
Tm [1]: 49.6 °C
folding enthalpy [2]: -18.8 kcal/mol

GTGTGTGGAAACATGCAC (((..((....))..)))
Tm [1]: 43.3 °C
folding enthalpy [2]: -27.4 kcal/mol

GTGTGTTCGAAAGAACAC (((..(((....))))))
Tm [1]: 64.2 °C
folding enthalpy [2]: -15.7 kcal/mol

GTGTTACCGAAAGGTCAC (((..(((....))))))
Tm [1]: 43.6 °C
folding enthalpy [2]: -23.6 kcal/mol

GTGTTAGGAAACCAACAC (((((.(....).)))))
Tm [1]: 40 °C
folding enthalpy [2]: -28.9 kcal/mol

GTGTTAGGAAACTAACAC (((((((....)))))))
Tm [1]: 57.8 °C
folding enthalpy [2]: -42.1 kcal/mol

GTGTTCCGAAAGGAGCAC (((.(((....))).)))
Tm [1]: 59.3 °C
folding enthalpy [2]: -41.8 kcal/mol

GTGTTCGAAAGAAACAC ((((((....))).)))
Tm [1]: 47.1 °C
folding enthalpy [2]: -28.1 kcal/mol

GTGTTCGAAAGAACGCAC ((((((....)))..)))
Tm [1]: 48.4 °C
folding enthalpy [2]: -12.4 kcal/mol

GTGTTCGAAAGAAGCAC ((((((....))).)))
Tm [1]: 37.4 °C
folding enthalpy [2]: -21.8 kcal/mol

GTGTTCGGAAACAAACAC (((((.(....).)))))
Tm [1]: 37.8 °C
folding enthalpy [2]: -29.7 kcal/mol

GTGTTGGAAACAACAC ((((((....))))))
Tm [1]: 56.8 °C
folding enthalpy [2]: -35 kcal/mol

GTGTTGGGAAACTAGCAC (((.(.(....).).)))
Tm [1]: 31.8 °C
folding enthalpy [2]: -15.6 kcal/mol

GTGTTGGGAAACTGACAC ((((..(....)..))))
Tm [1]: 39.3 °C
folding enthalpy [2]: -27.6 kcal/mol

GTGTTTGCGAAAGCACAC (((..(((....))))))
Tm [1]: 45.9 °C
folding enthalpy [2]: -20.2 kcal/mol

GTGTTTGGAAACAAACAC (((((((....)))))))
Tm [1]: 59.6 °C
folding enthalpy [2]: -47.9 kcal/mol

GTTAAACGAAAGTTGAAC (((.(((....))).)))
Tm [1]: 41.7 °C
folding enthalpy [2]: -26 kcal/mol

GTTAACCCGAAAGGGAAC (((..(((....))))))
Tm [1]: 25.9 °C
folding enthalpy [2]: -12.2 kcal/mol

GTTAACCGAAAGGTGAAC (((.(((....))).)))
Tm [1]: 48.9 °C
folding enthalpy [2]: -27.7 kcal/mol

GTTAACGAAAGTTATAAC ((((((....)))..)))
Tm [1]: 26.4 °C
folding enthalpy [2]: -13.3 kcal/mol

GTTAACGAAAGTTGAAAC ((((((....)))..)))
Tm [1]: 24.9 °C
folding enthalpy [2]: -11.1 kcal/mol

GTTAACGGAAACGTTAAC (((((((....)))))))
Tm [1]: 56.9 °C
folding enthalpy [2]: -42.3 kcal/mol

GTTAAGCCGAAAGGCAAC (((..(((....))))))
Tm [1]: 32.9 °C
folding enthalpy [2]: -10.5 kcal/mol

GTTAAGCGAAAGCTAAAC (((.(((....))).)))
Tm [1]: 41.5 °C
folding enthalpy [2]: -19.9 kcal/mol

GTTAAGGGAAACCCTAAC ((((.((....)).))))
Tm [1]: 30.3 °C
folding enthalpy [2]: -14.2 kcal/mol

GTTAATGGAAACATTGAC ((.((((....)))).))
Tm [1]: 37.3 °C
folding enthalpy [2]: -26.1 kcal/mol

GTTACAGGAAACTGCAAC (((.(((....))).)))
Tm [1]: 35.8 °C
folding enthalpy [2]: -23.4 kcal/mol

GTTACCCCGAAAGGGAAC (((..(((....))))))
Tm [1]: 32.9 °C
folding enthalpy [2]: -16.5 kcal/mol

GTTACCCGAAAGGGAAC (((.(((....))))))
Tm [1]: 43.7 °C
folding enthalpy [2]: -17.1 kcal/mol

GTTACCGAAAGGTAAC ((((((....))))))
Tm [1]: 66.4 °C
folding enthalpy [2]: -34.6 kcal/mol

GTTACCGAAAGGTAGAAC ((((((....)))..)))
Tm [1]: 29.3 °C
folding enthalpy [2]: -10.1 kcal/mol

GTTACCGAAAGGTCTAAC ((((((....)))..)))
Tm [1]: 29.2 °C
folding enthalpy [2]: -9.14 kcal/mol

GTTACCGAAAGGTGTAAC ((((((....)))..)))
Tm [1]: 32.2 °C
folding enthalpy [2]: -14.9 kcal/mol

GTTACGGGAAACCGCAAC (((.(((....))).)))
Tm [1]: 41.7 °C
folding enthalpy [2]: -26 kcal/mol

GTTACTGAAAAGTAAC ((((((....))))))
Tm [1]: 49.4 °C
folding enthalpy [2]: -33.8 kcal/mol

GTTACTGGAAACAGTAAC (((((((....)))))))
Tm [1]: 54.1 °C
folding enthalpy [2]: -60.8 kcal/mol

GTTAGACGAAAGTCCAAC (((.(((....))).)))
Tm [1]: 38 °C
folding enthalpy [2]: -17.3 kcal/mol

GTTAGAGAAATCTAAC ((((((....))))))
Tm [1]: 38.4 °C
folding enthalpy [2]: -27.9 kcal/mol

GTTAGAGGAAACTCTAGC (.(((((....))))).)
Tm [1]: 34.5 °C
folding enthalpy [2]: -23.1 kcal/mol

GTTAGCCGAAAGGCGAAC (((.(((....))).)))
Tm [1]: 57.6 °C
folding enthalpy [2]: -20.5 kcal/mol

GTTAGCGAAAGCTAAAC ((((((....))).)))
Tm [1]: 46.5 °C
folding enthalpy [2]: -13.7 kcal/mol

GTTAGCGAAAGCTATAAC ((((((....)))..)))
Tm [1]: 31.4 °C
folding enthalpy [2]: -12.7 kcal/mol

GTTAGCGAAAGCTCAAC ((((((....))).)))
Tm [1]: 32.7 °C
folding enthalpy [2]: -11.8 kcal/mol

GTTAGCGAAAGCTGGAAC ((((((....)))..)))
Tm [1]: 27 °C
folding enthalpy [2]: -8.68 kcal/mol

GTTAGCGAAAGCTGTAAC ((((((....)))..)))
Tm [1]: 31.6 °C
folding enthalpy [2]: -9.81 kcal/mol

GTTAGCGGAAACACTAAC (((((.(....).)))))
Tm [1]: 36.6 °C
folding enthalpy [2]: -30.3 kcal/mol

GTTAGCGGAAACGCCAAC (((.(((....))).)))
Tm [1]: 37.4 °C
folding enthalpy [2]: -17.3 kcal/mol

GTTAGTCGAAAGACGAAC (((.(((....))).)))
Tm [1]: 49 °C
folding enthalpy [2]: -25.6 kcal/mol

GTTAGTGGAAACGCTAAC (((((.(....).)))))
Tm [1]: 45.3 °C
folding enthalpy [2]: -31.8 kcal/mol

GTTAGTGGAAACGTTAAC ((((..(....)..))))
Tm [1]: 27.6 °C
folding enthalpy [2]: -10.1 kcal/mol

GTTATACCGAAAGGTAAC (((..(((....))))))
Tm [1]: 32.8 °C
folding enthalpy [2]: -10.4 kcal/mol

GTTATACGAAAGTAGAAC (((.(((....))).)))
Tm [1]: 45.1 °C
folding enthalpy [2]: -29.9 kcal/mol

GTTATCCCGAAAGGGAAC (((..(((....))))))
Tm [1]: 26.8 °C
folding enthalpy [2]: -10 kcal/mol

GTTATCCGAAAGGAAAC (((.(((....))))))
Tm [1]: 31.5 °C
folding enthalpy [2]: -14.5 kcal/mol

GTTATCCGAAAGGACAAC (((.(((....))).)))
Tm [1]: 39.6 °C
folding enthalpy [2]: -26.3 kcal/mol

GTTATCGAAAGATGAAC ((((((....))).)))
Tm [1]: 26.4 °C
folding enthalpy [2]: -13.2 kcal/mol

GTTATGCGAAAGCAGAAC (((.(((....))).)))
Tm [1]: 55.9 °C
folding enthalpy [2]: -31.5 kcal/mol

GTTATGGGAAACCATAGC (.(((((....))))).)
Tm [1]: 36.9 °C
folding enthalpy [2]: -24.1 kcal/mol

GTTATTGGAAACAATAAC (((((((....)))))))
Tm [1]: 49.7 °C
folding enthalpy [2]: -35 kcal/mol

GTTCAACGAAAGTTAAAC (((.(((....))).)))
Tm [1]: 30.7 °C
folding enthalpy [2]: -18.6 kcal/mol

GTTCAAGAAATTGAAC ((((((....))))))
Tm [1]: 45.1 °C
folding enthalpy [2]: -29.2 kcal/mol

GTTCAAGCGAAAGCTAAC (((..(((....))))))
Tm [1]: 24.9 °C
folding enthalpy [2]: -11.4 kcal/mol

GTTCACCGAAAGGTAAC (((.(((....))))))
Tm [1]: 36.3 °C
folding enthalpy [2]: -16.3 kcal/mol

GTTCACCGAAAGGTCAAC (((.(((....))).)))
Tm [1]: 33 °C
folding enthalpy [2]: -18.4 kcal/mol

GTTCACGAAAGTGAAAAC ((((((....)))..)))
Tm [1]: 40.5 °C
folding enthalpy [2]: -11.7 kcal/mol

GTTCACGAAAGTGGGAAC ((((((....)))..)))
Tm [1]: 35.4 °C
folding enthalpy [2]: -13.3 kcal/mol

GTTCACGGAAACATGAAC (((((.(....).)))))
Tm [1]: 36.6 °C
folding enthalpy [2]: -21.1 kcal/mol

GTTCACGGAAACGTGGAC ((.((((....)))).))
Tm [1]: 52.8 °C
folding enthalpy [2]: -29.2 kcal/mol

GTTCACTCGAAAGAGAAC (((..(((....))))))
Tm [1]: 27.8 °C
folding enthalpy [2]: -9.99 kcal/mol

GTTCAGCGAAAGCTTAAC (((.(((....))).)))
Tm [1]: 40.9 °C
folding enthalpy [2]: -30.2 kcal/mol

GTTCAGGGAAACTTGAGC (.(((.(....).))).)
Tm [1]: 30.2 °C
folding enthalpy [2]: -18.4 kcal/mol

GTTCCAGGAAACTGGAAC (((((((....)))))))
Tm [1]: 60.4 °C
folding enthalpy [2]: -42.2 kcal/mol

GTTCCAGGAAACTGGAGC (.(((((....))))).)
Tm [1]: 47.2 °C
folding enthalpy [2]: -19.6 kcal/mol

GTTCCCGAAAGGGAAAC ((((((....))).)))
Tm [1]: 49.6 °C
folding enthalpy [2]: -12.6 kcal/mol

GTTCCCGAAAGGGACAAC ((((((....)))..)))
Tm [1]: 33.6 °C
folding enthalpy [2]: -8.79 kcal/mol

GTTCCCGGAAACGAGAAC ((((.((....)).))))
Tm [1]: 40.8 °C
folding enthalpy [2]: -30.2 kcal/mol

GTTCCGAAAGGAAC (((((....)))))
Tm [1]: 66.9 °C
folding enthalpy [2]: -29.5 kcal/mol
